By IC50 is commonly meant the concentration at which inhibition is half-maximal. Lower therefore signals greater potency. One may read the pKb as the Kb on a negative log10 scale, so that one unit is a factor of ten. By half-life is commonly meant how long it takes for the measured level to halve. A low value points to fast loss. One may read the solubility as the concentration that dissolves in the medium under given conditions. A lower solubility goes with a poorly soluble substance. Usually Cmax stands for the peak of the concentration-time curve. By Tmax is commonly meant the time at which the peak concentration occurs.

The text below walks through data of ChEMBL document CHEMBL1132964, “Selective ET(A) antagonists. 5. Discovery and structure-activity relationships of phenoxyphenylacetic acid derivatives” (J Med Chem, 2000).

Data set [1] concerns the target T1, Endothelin-1 receptor (Rattus norvegicus, UniProt P26684).
T1 sequence (P26684 whole entry): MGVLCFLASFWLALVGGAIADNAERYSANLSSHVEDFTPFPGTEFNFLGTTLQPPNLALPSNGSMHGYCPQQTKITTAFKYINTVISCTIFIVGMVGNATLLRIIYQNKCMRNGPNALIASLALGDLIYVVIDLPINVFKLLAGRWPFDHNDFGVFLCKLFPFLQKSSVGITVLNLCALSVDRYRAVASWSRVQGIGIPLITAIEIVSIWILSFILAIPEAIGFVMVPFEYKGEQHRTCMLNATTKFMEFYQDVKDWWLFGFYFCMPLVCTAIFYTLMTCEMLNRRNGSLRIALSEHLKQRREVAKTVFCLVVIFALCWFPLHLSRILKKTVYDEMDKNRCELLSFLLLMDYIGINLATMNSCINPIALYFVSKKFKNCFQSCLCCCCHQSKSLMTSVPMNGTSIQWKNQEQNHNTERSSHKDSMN
In words: In vitro ability to antagonise the binding of [125I]ET1 to the rat aortic A10 cell membrane endothelin A receptor. Format: cell membranes.

Data set [2] is filed under the species Rattus norvegicus. In words: Tested for inhibition of ET-1 induced contraction against isolated Rat aortic rings denuded of the endothelium. Format: functional, Aorta. Put shortly: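 Endothelium-denuded rat aortic rings contracted by ET-1. Tested compound at increasing concentrations, with ET-1 dose-response curves run in its presence. Antagonism expressed as pKb from the rightward shift of the ET-1 curve. Determinations in duplicate, with 95% confidence limits.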

Data set [3] is described as follows: Oral bioavailability in rat (Sprague-Dawley) (male) (dose 10 mg/kg). As to conditions: in vivo. The class given is ADME, organism-based. Put shortly:
(§1)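 Single 10 mg/kg oral dose to male Sprague-Dawley rats or male Beagle dogs. Plasma Cpmax (µg/mL), Tmax (h), t1/2 (h) and bioavailability (%) derived from the plasma profile.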

Data set [4] can be described thus: Tested for half life in male Sprague-Dawley rats dosed at 10 mg/kg orally. Format: ADME, organism-based. Also noted: dose 10 mg/kg, route oral. The note with it: rat, in vivo, po. Put shortly: as §1
Data set [5] in a line: Measured solubility. Format: ADME, organism-based, Rattus norvegicus.
The nature of data set [6]: Maximal plasma concentration in male Sprague-Dawley rats at 10 mg/kg oral dose. The class given is ADME, organism-based. More on the design: dose 10 mg/kg, route oral. The note with it: rat. Put shortly: as §1
The nature of data set [7]: Tested for Tmax in male Sprague-Dawley rats dosed at 10 mg/kg orally. The note with it: rat, in vivo, po. Also noted: dose 10 mg/kg, route oral. The class given is ADME, organism-based. An outline of the steps: as §1
Data set [8] is described as follows: Tested for half life in male Beagle dogs dosed at 10 mg/kg orally. The class given is ADME, organism-based, Canis lupus familiaris. Also noted: dose 10 mg/kg, route oral. As to conditions: dog, in vivo, po. An outline of the steps:
as §1

Data set [9] can be described thus: Maximal plasma concentration in male Beagle dogs at 10 mg/kg oral dose. Also noted: dose 10 mg/kg, route oral. The note with it: dog. Format: ADME, organism-based, Canis lupus familiaris. An outline of the steps: as §1
A short description of data set [10]: Tested for Tmax in male Beagle dogs dosed at 10 mg/kg orally. As to conditions: dog, in vivo, po. Format: ADME, organism-based, Canis lupus familiaris. More on the design: dose 10 mg/kg, route oral. Put shortly:
as §1

Data set [11] is described as follows: Tested for bioavailability in male Beagle dogs dosed at 10 mg/kg orally. Format: ADME, organism-based, Canis lupus familiaris. As to conditions: dog, in vivo, po, read-out: Bioavailabiility. An outline of the steps:
as §1

The subject of data set [12] is Endothelin receptor type A (Rattus norvegicus). In words: Inhibition of Endothelin A receptor in pithed rats 1.5 hour after oral administration at 75 uM/kg.
Data set [13] has the same test system. Put plainly: Inhibition of Endothelin A receptor in pithed rats 3 hour after oral administration at 75 umol/kg.
Data set [14] shares this test system. Put plainly: Activity against Endothelin A receptor in pithed rats after intravenous administration at 25 umol/kg.

SMILES strings stand for the structures. Converted amounts (≈) assume the structure as drawn. “And” between values parts separate entries of the source, which are not always exact repeats. Identical values can stand only once. The source made the active and inactive calls. No cut-off for these calls is given here.

With `N#Cc1ccc(OCc2ccc3ncoc3c2)cc1OC(C(=O)O)c1ccccc1Cl` (centres undefined), the IC50 in data set [1] is 9 nM. The same molecule returned a pKb in data set [2] of 7.5.

As for `N#Cc1ccc(OCc2ccsc2)cc1OC(C(=O)O)c1ccc(Cl)cc1` (centres undefined), the IC50 in [1] was found to be 504 nM.

As for `Cc1ccccc1C(Oc1cc(OCc2ccc3c(c2)OCCO3)ccc1C#N)C(=O)O` (centres undefined), in [1], the IC50 is 1500 nM.

Turning to `COc1cc(COc2ccc(C#N)c(OC(C(=O)O)c3ccccc3C)c2)cc(OC)c1OC` (centres undefined), the IC50 in data set [1] was above 3000 nM.

For the molecule `N#Cc1ccc(OCc2ccsc2)cc1OC(C(=O)O)c1ccccc1Cl` (centres undefined), the bioavailability in data set [3] came to 129%. Moreover, the half-life in data set [4] was 5 h. For the same molecule, in data set [5], the concentration in solution (solubility) came to 1190 µg/mL (≈ 2.98 mM). Further, in data set [6], the Cmax stood at 62000 ng/mL. Besides, the Tmax in data set [7] is 0.5 h. The molecule further yielded an IC50 in data set [1] of 17 nM. Also, the pKb in [2] came to 7.76.

For `Cc1ccccc1C(Oc1cc(OCc2ccncc2)ccc1C#N)C(=O)O` (centres undefined), in data set [1], the half-maximal inhibitory concentration (IC50) was 9 nM. Also, the pKb in [2] amounted to 7.6.

On to `Cc1ccccc1C(Oc1cc(OCc2ccccc2)ccc1C#N)C(=O)O` (centres undefined), for which, in data set [1], the concentration for half-maximal inhibition (IC50) was 49 nM.

`Cc1ccccc1C(Oc1cc(OCc2ccsn2)ccc1C#N)C(=O)O` (centres undefined) gave an IC50 in data set [1] of 220 nM.

On to `Cc1ccccc1[C@H](Oc1cc(OCc2ccncc2)ccc1C#N)C(=O)O`, for which, in data set [1], the IC50 is 5 nM. In data set [2], the negative logarithm of the Kb (pKb) amounted to 8.3.

In data set [1], `N#Cc1ccc(OCc2ccsc2)cc1OC(C(=O)O)c1ccccc1F` (centres undefined) came in with an IC50 of 22 nM.

`Cc1ccccc1C(Oc1cc(OCc2cccnc2)ccc1C#N)C(=O)O` (centres undefined): the IC50 in data set [1] was 30 nM.

In the case of `Cc1ccccc1C(Oc1cc(OCc2ccc3c(c2)OCO3)ccc1C#N)C(=O)O` (centres undefined) [listing 1 of 2 here], the IC50 in data set [1] was 12 nM. This molecule also gave a pKb in data set [2] of 7.9.

For `Cc1ccccc1[C@H](Oc1cc(OCc2ccc3c(c2)OCO3)ccc1C#N)C(=O)O`, the IC50 in [1] was determined as 6 nM. That is a single-digit nanomolar value.

`Cc1ccccc1C(Oc1cc(OCc2ccsc2)ccc1C#N)C(=O)O` (centres undefined) registered an IC50 in [1] of 20 nM. In data set [2], this molecule returned a pKb of 7.9.

As for `N#Cc1ccc(OCc2ccsc2)cc1OC(C(=O)O)c1ccccc1Br` (centres undefined), in data set [1], the IC50 came to 51 nM.

In the case of `Cc1ccccc1C(Oc1cc(OCc2ccncc2)ccc1C#N)C(=O)[O-].[Na+]` (centres undefined), the bioavailability in data set [3] worked out at 9%. Further, the half-life in [4] was 0.2 h. Also, the Cmax in data set [6] amounted to 290 ng/mL. In addition, the Tmax in [7] came out at 2 h. This molecule also returned an IC50 in data set [1] of 5 nM.

In [1], `Cc1ccccc1C(Oc1cc(OCc2ccnc(F)c2)ccc1C#N)C(=O)O` (centres undefined) showed an IC50 of 23 nM.

`N#Cc1ccc(OCc2ccsc2)cc1OC(C(=O)O)c1cccc(Cl)c1` (centres undefined) had a concentration for half-maximal inhibition (IC50) in [1] of 98 nM. This IC50 is about 4.3-fold higher than that of the molecule before.

In the case of `Cc1ccccc1C(Oc1cc(OCc2ccc3c(c2)OCO3)ccc1C#N)C(=O)[O-].[Na+]` (centres undefined), the results for the bioavailability in [3] and in [11] were 84% and 89%, respectively. Besides, the half-life is 7.4 h in data set [8] and 2.8 h in data set [4]. The same molecule displayed a solubility in data set [5] above 20000 µg/mL. Besides, the Cmax was 30100 ng/mL in data set [9] and 5900 ng/mL in data set [6]. Besides, the Tmax came to 0.5 h in data set [10] and 1 h in [7]. The same molecule registered a 50% inhibitory concentration (IC50) in data set [1] of 7 nM. This molecule came in with a pKb in data set [2] of 8.1.

For the molecule `N#Cc1ccc(OCc2ccncc2)cc1OC(C(=O)O)c1ccsc1` (centres undefined), the IC50 in [1] was found to be 630 nM.

As for `Cc1ccccc1C(Oc1cc(OCc2ccc3ncoc3c2)ccc1C#N)C(=O)O` (centres undefined), the IC50 in data set [1] was determined as 6 nM. In data set [2], this molecule showed a pKb of 7.8. For the same molecule, the result in data set [12] was inactive. Besides, the Activity in data set [13] worked out at 3.1 µM/kg; in data set [14] it was 63 µM/kg.

In [1], `N#Cc1ccc(OCc2ccnnc2)cc1OC(C(=O)O)c1ccccc1Cl` (centres undefined) showed an IC50 of 44 nM. This counts as double-digit nanomolar.

In data set [1], `N#Cc1ccc(OCc2ccsc2)cc1OC(C(=O)O)c1ccccc1` (centres undefined) had an IC50 of 70 nM. Besides, the pKb in data set [2] was found to be 7.24.

Molecule `Cc1ccccc1C(Oc1cc(OCc2c(C)cccc2C)ccc1C#N)C(=O)O` (centres undefined) came in with an IC50 in data set [1] of 857 nM.

On to `COc1ccccc1C(Oc1cc(OCc2ccsc2)ccc1C#N)C(=O)O` (centres undefined), for which, in [1], the IC50 was 529 nM.

Molecule `N#Cc1ccc(OCc2ccsc2)cc1OC(C(=O)O)c1ccccc1C(F)(F)F` (centres undefined) returned an IC50 in [1] of 53 nM.

On to `N#Cc1ccc(OCc2ccncc2)cc1OC(C(=O)O)c1ccccc1Cl` (centres undefined), for which, in [1], the IC50 came to 6 nM. In [2], this molecule displayed a pKb of 7.7. The Activity was 2.7 µM/kg in data set [12], 1.7 µM/kg in [13] and 46.8 µM/kg in [14].

`N#Cc1ccc(OCc2ccc3c(c2)OCO3)cc1OC(C(=O)O)c1ccccc1C(F)(F)F` (centres undefined): in data set [1], the IC50 is 16 nM. The molecule further showed a pKb in data set [2] of 7.4. Also, the Activity in [14] turned out to be 9 µM/kg.

In turn, `N#Cc1ccc(OCc2ccsc2)cc1OC(C(=O)O)c1ccoc1` (centres undefined) had a concentration for half-maximal inhibition (IC50) in [1] of 2850 nM.

In data set [1], `Cc1ccccc1C(Oc1cc(OCc2ccccn2)ccc1C#N)C(=O)O` (centres undefined) gave an IC50 above 3000 nM.

In the case of `Cc1ccccc1C(Oc1cc(OCc2ccc3c(c2)OCO3)ccc1C#N)C(=O)O` (centres undefined) [listing 2 of 2 here], the Activity in data set [12] is 26 µM/kg and 34 µM/kg; in data set [14] it was 23 µM/kg and 45 µM/kg.

`Cc1ccccc1C(Oc1cc(OCc2ccoc2)ccc1C#N)C(=O)O` (centres undefined): the IC50 in data set [1] stood at 68 nM.

For the molecule `Cc1ccccc1C(Oc1cc(OCc2cncs2)ccc1C#N)C(=O)O` (centres undefined), the IC50 in data set [1] was found to be 30 nM.

`N#Cc1ccc(OCc2ccc3c(c2)OCO3)cc1OC(C(=O)O)c1ccccc1` (centres undefined): the half-inhibitory concentration (IC50) in data set [1] amounted to 41 nM. This molecule displayed a pKb in [2] of 7.4. In addition, in data set [14], the Activity was determined as 7.6 µM/kg.

In [1], `Cc1ccccc1C(Oc1cc(OCc2ccc3ocnc3c2)ccc1C#N)C(=O)O` (centres undefined) came in with an IC50 of 75 nM.

`N#Cc1ccc(OCc2ccc3c(c2)OCO3)cc1OC(C(=O)O)c1ccccc1Cl` (centres undefined): in data set [3], the bioavailability was found to be 76%. The same molecule had a half-life in [4] of 6.3 h. For the same molecule, the solubility in data set [5] is 1680 µg/mL (≈ 3.84 mM). Moreover, the concentration in data set [6] peaked (Cmax) at 22000 ng/mL. For the same molecule, in data set [7], the Tmax was 1 h. Besides, the IC50 in data set [1] came out at 14 nM. This molecule also displayed a pKb in data set [2] of 8. In addition, the figures for the Activity in data set [12], in [13] and in data set [14] were 19 µM/kg, 10 µM/kg and 13.8 µM/kg, respectively.
